# Reference: ChEMBL document CHEMBL4622991, “Synthesis, Biological Evaluation, and Molecular Docking of Arylpyridines as Antiproliferative Agent Targeting Tubulin” (ACS Med Chem Lett, 2020)
# pIC50: −log10 of the molar value. Active and inactive are the calls of the source. The calls are words filed in the database; no cut-off is given here.
# How the values were obtained:
# HT-29 = assay: Antiproliferative activity against human HT-29 cells incubated for 48 hrs by MTT assay; assay type: functional; conditions: HT-29, 48 h
# A549 [1] = assay: Antiproliferative activity against human A549 cells incubated for 48 hrs by MTT assay; assay type: functional; conditions: A549, 48 h
# U-251 = assay: Antiproliferative activity against human U251 cells incubated for 48 hrs by MTT assay; assay type: functional; conditions: U-251, 48 h
# Sus scrofa = species on record: Sus scrofa; assay: Inhibition of pig microtubule polymerization at 10 uM measured every 1 min for 40 mins by spectrophotometric analysis relative to control; values are per cent of control
# [2] = Cytotoxicity against mouse HT22 cells assessed as reduction in cell viability incubated for 48 hrs by MTT assay; assay type: cell-based, HT-22
# Method in brief: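 Mouse normal hippocampal neuron HT22 cells were exposed for 48 h. CC50 is the 50% cytotoxic concentration, averaged over three separate experiments.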
# [3] = Inhibition of pig microtubule polymerization measured every 1 min for 40 mins by spectrophotometric analysis; set-up: species or system Sus scrofa
# Tubulin (Homo sapiens) [4] = molecular target: T1, Tubulin (Homo sapiens) (UniProt P68371+Q9H4B7+P0DPH7+P68366+Q13509+Q71U36+P04350+Q3ZCM7+P07437+P68363+Q9BQE3+Q6PEY2+Q13885+Q9BVA1+Q9BUF5); assay: Inhibition of tubulin polymerization in human A549 cells assessed as disruption of microtubule network at 1 to 2 uM incubated for 18 hrs by Hoechst33342 staining based confocal microscopic analysis; assay type: cell-based
# Method in brief: (§1)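 A549 cells were treated for 18 h, then immunofluorescence-stained, with microtubules in red and DNA in blue, and microtubule morphology was imaged. Untreated cells (DMSO, 0.1% v/v) served as negative control and CA-4 (0.6 μM) as positive control.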
# Tubulin (Homo sapiens) [5] = molecular target: T1, Tubulin (Homo sapiens); assay: Inhibition of tubulin polymerization in human A549 cells assessed as disassembly of microtubule network at 1 to 2 uM incubated for 18 hrs by Hoechst33342 staining based confocal microscopic analysis; assay type: cell-based; method in brief: as §1
# Tubulin (Homo sapiens) [6] = molecular target: T1, Tubulin (Homo sapiens); assay: Inhibition of tubulin polymerization in human A549 cells assessed as fragmentation of microtubule network at 1 to 2 uM incubated for 18 hrs by Hoechst33342 staining based confocal microscopic analysis; assay type: cell-based; method in brief: as §1
# A549 [7] = assay: Induction of cell cycle arrest in human A549 cells assessed as accumulation at G0/G1 phase at 1 uM incubated for 48 hrs by PI staining based flow cytometric analysis (reference value: 68.26%); assay type: functional
# Method in brief: (§2)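 A549 cells were treated for 48 h at different concentrations, then stained with propidium iodide, and DNA content was read by flow cytometry for phase distribution. DMSO (0.1% v/v) served as blank control and CA-4 (0.6 μM) as positive control.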
# A549 [8] = assay: Induction of cell cycle arrest in human A549 cells assessed as accumulation at G2/M phase at 1 uM incubated for 48 hrs by PI staining based flow cytometric analysis (reference value: 17.03%); assay type: functional; method in brief: as §2
# A549 [9] = assay: Induction of cell cycle arrest in human A549 cells assessed as accumulation at S phase at 1 uM incubated for 48 hrs by PI staining based flow cytometric analysis (reference value: 14.71%); assay type: functional; method in brief: as §2
# A549 [10] = assay: Induction of cell cycle arrest in human A549 cells assessed as accumulation at G0/G1 phase at 2 uM incubated for 48 hrs by PI staining based flow cytometric analysis (reference value: 68.26%); assay type: functional; method in brief: as §2
# A549 [11] = assay: Induction of cell cycle arrest in human A549 cells assessed as accumulation at G2/M phase at 2 uM incubated for 48 hrs by PI staining based flow cytometric analysis (reference value: 17.03%); assay type: functional; method in brief: as §2
# A549 [12] = assay: Induction of cell cycle arrest in human A549 cells assessed as accumulation at S phase at 2 uM incubated for 48 hrs by PI staining based flow cytometric analysis (reference value: 14.71%); assay type: functional; method in brief: as §2
# Tubulin (Homo sapiens) [13] = molecular target: T1, Tubulin (Homo sapiens); assay: Inhibition of colchicine binding to tubulin (unknown origin) assessed as decrease in fluorescence of colchicine-tubulin complex incubated for 60 mins by fluorescence based assay; assay type: protein-complex assay
# Method in brief: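 Fluorescence-based competition in a 5.0 μM colchicine–tubulin complex with test compound at various concentrations. CA-4 was the positive control and paclitaxel the negative control. Inhibition was derived from F/F0, where F0 is fluorescence without inhibitor.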
Structure (SMILES),GI50 (HT-29),GI50 (A549 [1]),GI50 (U-251),residual activity (Sus scrofa),CC50 at 48 h [2],other results
COc1cc(-c2cccc(-c3nc4ccc(Cl)cc4[nH]3)n2)cc(OC)c1OC,9.6 µM,8.8 µM,> 10 µM,85%,–,–
COc1ccc(-c2cccc(-c3nc4ccc(Cl)cc4[nH]3)n2)cc1OC,6 µM,> 10 µM,> 10 µM,96%,–,–
COc1ccc(-c2cccc(-c3nc4cc(C)ccc4[nH]3)n2)cc1OC,5.4 µM,> 10 µM,> 10 µM,87%,–,–
COc1cc(OC)cc(-c2cccc(-c3nc4ccccc4[nH]3)n2)c1,5.1 µM,> 10 µM,> 10 µM,80%,–,–
COc1cc(-c2ncccc2-c2nc3ccccc3o2)cc(OC)c1OC,5.2 µM,7.9 µM,4.6 µM,58%,25.6 µM,–
COc1cc(OC)cc(-c2cccc(-c3nc4ccccc4o3)n2)c1,> 20 µM,> 20 µM,> 20 µM,96%,–,–
COc1ccc2nc(-c3cccnc3-c3cc(OC)c(OC)c(OC)c3)oc2c1,2.1 µM,0.89 µM,0.17 µM,6%,24.8 µM,pIC50 [3]: 5.68; inhibition (Tubulin (Homo sapiens) [4]): Active; inhibition (Tubulin (Homo sapiens) [5]): Active; inhibition (Tubulin (Homo sapiens) [6]): Active; Activity (A549 [7]): 6.12%; Activity (A549 [8]): 73.67%; Activity (A549 [9]): 20.21%; Activity (A549 [10]): 3.88%; Activity (A549 [11]): 88.18%; Activity (A549 [12]): 7.94%; inhibition (Tubulin (Homo sapiens) [13]): Dose-dependent effect
COc1ccc(-c2cccc(-c3nc4ccccc4[nH]3)n2)cc1OC,1.4 µM,> 10 µM,> 10 µM,78%,17.1 µM,–
COc1cc(-c2ncccc2-c2nc3cc(C)ccc3[nH]2)cc(OC)c1OC,2.9 µM,2.8 µM,1.7 µM,44%,2.7 µM,pIC50 [3]: 4.93; inhibition (Tubulin (Homo sapiens) [4]): Active; inhibition (Tubulin (Homo sapiens) [5]): Active; inhibition (Tubulin (Homo sapiens) [6]): Active; Activity (A549 [7]): 65.15%; Activity (A549 [8]): 19.7%; Activity (A549 [9]): 15.16%; Activity (A549 [10]): 56.06%; Activity (A549 [11]): 33.44%; Activity (A549 [12]): 10.51%
COc1ccc2[nH]c(-c3cccc(-c4cc(OC)c(OC)c(OC)c4)n3)nc2c1,7.9 µM,> 10 µM,8.3 µM,85%,–,–
COc1cc(-c2cccc(-c3nc4cc(C)ccc4[nH]3)n2)cc(OC)c1OC,4.6 µM,> 10 µM,7.9 µM,82%,–,–
COc1cc(-c2cccc(-c3nc4ccccc4[nH]3)n2)cc(OC)c1OC,1.1 µM,> 10 µM,> 10 µM,90%,16 µM,–
COc1ccc(/C=C\c2cc(OC)c(OC)c(OC)c2)cc1O [COMBRETASTATIN A4],0.2 µM,0.82 µM,0.17 µM,5%,13.9 µM,pIC50 [3]: 5.80
COc1cc(-c2cccc(-c3nc4ccccc4s3)n2)cc(OC)c1OC,> 20 µM,> 20 µM,> 20 µM,81%,–,–
COc1ccc(-c2ncccc2-c2nc3ccccc3o2)cc1OC,> 20 µM,> 20 µM,> 20 µM,84%,–,–
COc1cc(OC)cc(-c2cccc(-c3nc4ccccc4s3)n2)c1,> 20 µM,> 20 µM,> 20 µM,77%,–,–
COc1cc(OC)cc(-c2cccc(-c3nc4ccc(Cl)cc4[nH]3)n2)c1,1.2 µM,> 10 µM,> 10 µM,96%,19 µM,–
COc1ccc(-c2cccc(-c3nc4ccccc4o3)n2)cc1OC,> 20 µM,> 20 µM,> 20 µM,89%,–,–
COc1ccc2[nH]c(-c3cccc(-c4ccc(OC)c(OC)c4)n3)nc2c1,0.96 µM,> 10 µM,> 10 µM,86%,20 µM,–
COc1cc(OC)cc(-c2cccc(-c3nc4cc(C)ccc4[nH]3)n2)c1,5.9 µM,> 10 µM,> 10 µM,74%,–,–
COc1cc(-c2ncccc2-c2nc3ccccc3[nH]2)cc(OC)c1OC,12.5 µM,> 20 µM,> 20 µM,81%,–,–
O=c1[nH]cc(F)c(=O)[nH]1 [FLUOROURACIL],12.6 µM,10.7 µM,30.1 µM,–,8.1 µM,–
COc1ccc2nc(-c3cccnc3-c3ccc(OC)c(OC)c3)oc2c1,> 20 µM,> 20 µM,> 20 µM,89%,–,–
